Compound activity as filed in PubChem BioAssay.
The list is not random: actives were taken first. Their share in the collection is about 3.2%.
DENV2 CPE: protects cells from dengue virus 2 cytopathic effect. hit rate 1.7% among 350,000. DENV2-infected cells, cytopathic effect rescue, plate reader. CPE inhibition, % at 9.99 µM; in the data active means CPE inhibition above about 20%, passing the limit was not always enough; inconclusive means no clear call, values can overlap the other calls; tested in BHK-21 cells
Cneo AK release: causes C. neoformans cell lysis. lysis activity, % at 15 µM. hit rate 0.2% among 360,000. adenylate kinase release luminescence, 4 h; normalised: neutral wells 0, clomiphene wells 100. AID 651654;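 active means mean lysis activity across replicates of at least 80%, whatever share of replicates individually reach that level; inactive means mean lysis activity below 80%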
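Schedule: static 4 h at 37 °C with compound, 1 h detection; system: C. neoformans cells; benchmarks: Clomiphene as positive control; buffer or medium: fresh YPD medium; measure: luminescence rise reflecting yeast cell lysis; measured by: luminescent adenylate kinase detection reagent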
rRNA inh HTS: inhibits bacterial ribosomal RNA function over humanized ribosomes; E. coli WT GFP vs humanized-ribosome RFP mutants, fluorescence, 24 h; hits give low values; DMSO median 0, no signal -100; GFP signal change (wild-type ribosome), % (test concentration not listed); hit rate 1.6% among 350,000; AID 720706;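 active means significant combined selectivity score with lowered wild-type GFP, culture density cut under 30%, mutant RFP and density less affected; inactive means any of these conditions unmet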
PfHsp90 set2: inhibits growth of yeast expressing Plasmodium falciparum Hsp90; hit rate 0.32% among 310,000; AID 504621; inhibition, % at 9.4 µM; S. cerevisiae expressing PfHsp90, BacTiter-Glo ATP, 48 h; yeast lacking PDR1 and PDR3 efflux regulators;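 active means every replicate shows inhibition above about 80%, whatever the replicate mean, limit read from the data; inconclusive means mean inhibition reaches the set limit but some replicate falls short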
S100A4 inh HTS: inhibitors of human S100A4 binding to myosin IIA peptide. P26447. S100A4/TAMRA-MyoIIA peptide fluorescence polarization. inhibition, % at 10.7 µM. hit rate 0.14% among 360,000. AID 652163;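 active means mean inhibition of at least 70% across replicates, with every replicate also reaching that level; inconclusive means mean inhibition reaches 70% but some replicates fall short; inactive means mean inhibition below 70%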
Target sequence (P26447 whole entry, looked up): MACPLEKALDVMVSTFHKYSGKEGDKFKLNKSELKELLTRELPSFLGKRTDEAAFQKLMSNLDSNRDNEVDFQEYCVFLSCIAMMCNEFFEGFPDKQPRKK
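System – human S100A4 monomer protein, biochemical binding assay · Buffer or medium – Calcium-containing HEPES buffer, pH 7.2 · Timing – 5 min between mix addition and reading · Also added – TAMRA-labelled myosin IIA heavy-chain peptide probe, 5 nM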
MLL AF4-AF9 inh: inhibitors of human MLL-AF4/AF9 interaction | P42568 | AlphaScreen, biotin-AF4 peptide binding to FLAG-AF9 | inhibition, % at 10 µM | hit rate 0.47% among 350,000 | AID 651704;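 active means every replicate reaching a set inhibition limit, whatever the replicate mean, cut at about 25% in these data; inconclusive means mean inhibition reaches that limit but some replicates miss it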
Target sequence (P42568 whole entry, looked up): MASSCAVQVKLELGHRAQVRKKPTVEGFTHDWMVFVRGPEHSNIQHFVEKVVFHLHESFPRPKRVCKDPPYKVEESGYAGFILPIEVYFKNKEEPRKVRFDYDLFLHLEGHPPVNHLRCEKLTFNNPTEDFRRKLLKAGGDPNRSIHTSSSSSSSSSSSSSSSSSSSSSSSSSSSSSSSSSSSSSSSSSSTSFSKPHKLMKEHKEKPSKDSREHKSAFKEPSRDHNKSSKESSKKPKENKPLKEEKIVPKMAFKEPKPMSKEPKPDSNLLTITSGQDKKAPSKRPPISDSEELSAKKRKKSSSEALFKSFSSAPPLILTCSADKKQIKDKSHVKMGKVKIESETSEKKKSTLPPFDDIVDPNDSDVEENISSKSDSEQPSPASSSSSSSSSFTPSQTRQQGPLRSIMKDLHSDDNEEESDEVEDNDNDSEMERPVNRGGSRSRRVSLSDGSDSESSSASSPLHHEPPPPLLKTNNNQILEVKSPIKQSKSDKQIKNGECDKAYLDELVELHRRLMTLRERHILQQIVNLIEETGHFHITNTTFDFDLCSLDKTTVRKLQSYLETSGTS
A number is an active result; . = inactive; ? = inconclusive; / = not tested or not shown; ! = not active in a repeat.

SMILES	DENV2 CPE	Cneo AK release	rRNA inh HTS	PfHsp90 set2	S100A4 inh HTS	MLL AF4-AF9 inh
C[C@@H]1CN([C@@H](C)CO)C(=O)c2cc(NS(=O)(=O)c3cccs3)ccc2O[C@@H]1CN(C)C(=O)Nc1cccc2ccccc12	.	.	.	/	.	.
COc1ccccc1S(=O)(=O)N[C@@H]1CC[C@H](CCNC(=O)C2CCCC2)O[C@H]1CO	.	.	.	/	.	.
O=S(=O)(NCCc1ccccc1)c1cccc2cccnc12	.	/	-25	.	.	.
C[C@H]1CN([C@@H](C)CO)S(=O)(=O)c2ccc(C#CC3(O)CCCC3)cc2O[C@H]1CN(C)C(=O)Cc1ccccc1	.	.	.	/	.	.
COc1ccc(N=Cc2cc(Cc3ccccc3Cl)cc([N+](=O)[O-])c2O)cc1OC	/	/	/	111	/	/
COCCn1c(SCC(=O)N2CCCC2)nnc1-c1ccco1	.	.	.	.	.	28.4
O=C(Nc1nnc(S(=O)(=O)N2CCOCC2)s1)c1ccc(Cl)cc1	.	.	.	.	.	.
O=[N+]([O-])c1ccc2c(c1)/C(=N\O)c1ccccc1-2	.	.	-28	.	.	.
O=C(N/N=C/c1ccco1)c1ccc(N2CCCC2=O)cc1	/	.	/	.	/	/
CCCn1c(=O)c2ccccc2n2c(SCCNCCO)nnc12	.	.	.	.	.	27
COc1ccc(NC(=O)c2cc([N+](=O)[O-])ccc2O)cc1	/	/	.	76	.	.
c1ccc(-c2[nH]ncc2CN2CCN(Cc3ccc4c(c3)OCO4)CC2)cc1	.	/	-46.8	.	.	.
C=CC[C@H](CC(=O)NCCO)C(=O)N[C@@H](C)COC(=O)[C@H](CC=C)CC(=O)OC(C)(C)C	.	.	.	.	.	.
C#CCNC(=O)C1=C[C@@H](C(C)(C)C)[C@H](CCCO)[C@@H](OCC)O1	.	.	/	/	.	.
Cc1ccc(C)c(CN2CCC(n3nccc3NC(=O)CCCc3ccccc3)CC2)c1	.	.	-27	.	.	.
Cc1oc2ccc(OCc3ccc(Br)cc3)cc2c1C(=O)O	.	.	-26	.	.	.
CC1=NN(c2ccccc2)C(=O)C1C=Nc1ccccc1O (configuration not stated)	.	/	-18.8	.	.	.
Cc1c(C)n(CC(O)CNc2ccccc2)c2ccccc12 (configuration not stated)	/	/	.	.	.	25.7
OCC1(Cc2ccc(Cl)cc2)CCN(Cc2ccc3nsnc3c2)CC1	/	.	-23.2	.	.	.
O=C(N/N=C/c1ccco1)c1cc([N+](=O)[O-])cc([N+](=O)[O-])c1	.	/	.	.	.	.
C[C@H](CO)N1C[C@H](C)[C@H](CN(C)C(=O)Nc2ccc3c(c2)OCO3)OCCCC[C@H](C)Oc2ccc(NC(=O)Nc3ccccc3)cc2C1=O	.	.	.	/	.	.
O=C(Nc1ccc(F)cc1)Nc1ccc2c(c1)[C@H]1C[C@H](CC(=O)N3CCCCC3)O[C@@H](CO)[C@H]1O2	21.2	.	.	/	/	/
O=C(O)c1cc(S(=O)(=O)N2CCN(C(c3ccccc3)c3ccccc3)CC2)ccc1Cl	.	.	-16	.	.	.
Cc1[nH]c2ccccc2c1C(=O)CSC(=S)N1CCN(C)CC1	55	.	/	.	.	.
CCCC(=O)Nc1ccc2c(c1)C(=O)N(C)C[C@H](OC)[C@H](C)CN(CCC(F)(F)F)[C@@H](C)CO2	22.5	.	.	/	.	.
SMILES	DENV2 CPE	Cneo AK release	rRNA inh HTS	PfHsp90 set2	S100A4 inh HTS	MLL AF4-AF9 inh
CC(C)C#Cc1ccc2c(c1)O[C@H](CN(C)S(C)(=O)=O)[C@@H](C)CN([C@H](C)CO)S2(=O)=O	.	.	.	/	.	.
Cc1cccc(NS(=O)(=O)c2cccc3nsnc23)c1	/	/	/	.	/	/
C[C@H]1CN([C@@H](C)CO)C(=O)c2cc(NC(=O)Nc3ccc(C(F)(F)F)cc3)ccc2O[C@@H]1CN(C)C(=O)NC1CCCCC1	.	.	.	/	.	.
CC(=O)NC(c1ccc(C)cc1)c1cc(Cl)c2cccnc2c1O (configuration not stated)	.	.	.	115	.	.
CCCNC(=O)N(C)C[C@H]1Oc2ncc(-c3ccc(OC)cc3)cc2C(=O)N([C@H](C)CO)C[C@@H]1C	.	.	.	/	.	.
CC(C)NC(=O)Nc1ccc2c(c1)C(=O)N([C@H](C)CO)C[C@@H](C)[C@H](CN(C)CC1CC1)OCCCC[C@@H](C)O2	/	/	.	/	/	/
CCC(=O)N1[C@@H]2CN(S(=O)(=O)c3ccccc3)c3ccccc3[C@@H]2[C@@H]1CO	.	.	.	/	.	.
Cc1ccc(-c2nc(N3CCN(C)CC3)c3ccccc3n2)cc1	24.9	.	-26.6	.	.	.
O=C(c1cc(-c2cccc(O)c2)on1)N1CCN(C(c2ccccc2)c2ccccc2)CC1	.	.	.	.	.	.
O=C(C[C@@H]1CC[C@@H]2[C@H](COC[C@@H](O)CN2S(=O)(=O)c2ccc(F)cc2)O1)N[C@H]1CCN(Cc2ccccc2)C1	.	.	.	/	.	.
CCN1C(=O)C(CC(=O)Nc2ccc(OC)cc2)N(Cc2cccs2)C1=S (configuration not stated)	.	/	-30.7	.	.	.
CN(C)C(=O)C[C@@H]1C[C@H]2c3cc(NS(C)(=O)=O)ccc3O[C@H]2[C@@H](CO)O1	.	.	.	/	.	.
Cc1cc(C(=O)Nc2cccc3c2O[C@H](CN(C)C(=O)Nc2c(C)noc2C)[C@H](C)CN([C@@H](C)CO)C3=O)n(C)n1	.	.	.	/	.	.
CNC(=S)N1CCN(c2nc(-c3ccc(Cl)cc3)cs2)CC1	.	.	-25.5	.	.	.
COc1ccccc1C(=O)NNC(=S)NC(=O)c1cccs1	.	.	.	91.7	.	.
CCNC(=O)C[C@@H]1CC[C@@H]2[C@H](COC[C@@H](O)CN2C(=O)Nc2ccc3c(c2)OCO3)O1	.	.	.	/	.	.
Cc1c(CCC(=O)NCCCN2CCCC2=O)c(=O)oc2cc(O)ccc12	66.6	.	/	.	.	.
O=C(O)c1cc(=O)c2c(OCC(O)COc3cccc4oc(C(=O)O)cc(=O)c34)cccc2o1	26	.	/	.	.	.
CC(=O)N(C)C[C@@H]1Oc2cc(-c3ccc(F)cc3)ccc2S(=O)(=O)N([C@@H](C)CO)C[C@H]1C	.	.	.	/	.	.
O=C(C[C@H]1CC[C@H]2[C@@H](COC[C@H](O)CN2Cc2ccccc2)O1)NCCc1ccccc1	.	.	.	/	.	.
COc1ccc(CC(=O)NC2CCCCCC2)c(OC)c1	64	.	.	.	.	.
C[C@H]1CCCCO[C@H](CN(C)S(=O)(=O)c2ccc(F)cc2)[C@@H](C)CN([C@@H](C)CO)C(=O)c2cc(NS(=O)(=O)c3ccccc3)ccc2O1	.	.	.	/	113.4	.
Cc1c(CCC(=O)NCCCN2CCCC2=O)c(=O)oc2c(C)c(O)ccc12	?	.	/	.	.	.
